# Columns and labels:
# Botrytis cinerea [1] = test: Antifungal activity against Botrytis cinerea 98G1 assessed as drug level required for detectable inhibition of fungal growth after 24 hrs at 20 degC in darkness by microtiter plate method; format: functional
# Outline: (§1)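 B. cinerea 98G1 conidia (tomato leaf agar, near-UV induced sporulation, mesh-filtered) suspended at 10⁶ spores/mL in liquid Hagem, 100 μL per well over dried isolated enniatins or commercial enniatin mixture at 10, 25, 50, 75, 100 μg/mL. A620 read at inoculation and after 24 h at 20 ± 1 °C in darkness, plus stereomicroscope 4-rank scale; duplicate wells.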
# Botrytis cinerea [2] = test: Antifungal activity against Botrytis cinerea 98G1 spore germination after 24 hrs at 20 degC in darkness by microtiter plate method; format: functional; conditions: 98G1, 24 h; outline: as §1
compound,measurement,setting,value
CC(C)C[C@H]1C(=O)O[C@H](C(C)C)C(=O)N(C)[C@@H](C(C)C)C(=O)O[C@H](C(C)C)C(=O)N(C)[C@@H](C(C)C)C(=O)O[C@H](C(C)C)C(=O)N1C [ENNIATIN B4],Activity,Botrytis cinerea [1],50 µg/mL
same,MIC,Botrytis cinerea [2],> 100 mg/L
CC(C)[C@H]1C(=O)O[C@H](C(C)C)C(=O)N(C)[C@@H](C)C(=O)O[C@H](C(C)C)C(=O)N(C)[C@@H](C(C)C)C(=O)O[C@H](C(C)C)C(=O)N1C [ENNIATIN J1],Activity,Botrytis cinerea [1],>100 µg/mL
same,MIC,Botrytis cinerea [2],> 100 mg/L
CC[C@H](C)[C@H]1C(=O)O[C@H](C(C)C)C(=O)N(C)[C@@H](C(C)C)C(=O)O[C@H](C(C)C)C(=O)N(C)[C@@H](C(C)C)C(=O)O[C@H](C(C)C)C(=O)N1C [ENNIATIN B1],Activity,Botrytis cinerea [1],25 µg/mL
same,MIC,Botrytis cinerea [2],75 mg/L
CC(C)[C@H]1C(=O)O[C@H](C(C)C)C(=O)N(C)[C@@H](C(C)C)C(=O)O[C@H](C(C)C)C(=O)N(C)[C@@H](C(C)C)C(=O)O[C@H](C(C)C)C(=O)N1C [ENNIATIN B],Activity,Botrytis cinerea [1],100 µg/mL
same,MIC,Botrytis cinerea [2],> 100 mg/L
CC[C@H]1C(=O)O[C@H](C(C)C)C(=O)N(C)[C@@H](C(C)C)C(=O)O[C@H](C(C)C)C(=O)N(C)[C@@H](C(C)C)C(=O)O[C@H](C(C)C)C(=O)N1C [ENNIATIN K1],Activity,Botrytis cinerea [1],100 µg/mL
same,MIC,Botrytis cinerea [2],> 100 mg/L
CC(C)[C@@H]1NC(=O)[C@@H](C(C)C)OC(=O)[C@H](C(C)C)N(C)C(=O)[C@@H](C(C)C)OC(=O)[C@H](C(C)C)N(C)C(=O)[C@@H](C(C)C)OC1=O [ENNIATIN B2],Activity,Botrytis cinerea [1],>100 µg/mL
same,MIC,Botrytis cinerea [2],> 100 mg/L
